# Compound activity: PubChem BioAssay, Broad Institute
# Most compounds without a hit are left out; they make up all but 3.6% or so of the library.
# T cruzi inh: T. cruzi replication inhibition. inhibition, % (concentration not given with the values). actives 1.4% (n = 300,000). T. cruzi beta-gal in NIH3T3, luminescence, 90 h. AID 1885;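 active = mean inhibition across valid replicates above about 55%, limit read from the data; inconclusive = mean below that limit but half or more replicates reach it; inactive = mean below it, under half of replicates reach it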;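 note: signal also drops with host cell toxicity which is not excluded here; 0% = plate median of DMSO wells and 100% = zero luminescence signal; higher percent means less beta-gal luminescence so fewer parasites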
#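 Test system: β-gal T. cruzi (Tulahuen C4) inside NIH/3T3 cells / Quantity: 5,000 cells/well / Measured by: luminescence from GalScreen with 0.05% NP40, read after 60 min / Medium: DMEM plus 2% FBS / Measure: parasite load inhibition, % / Reagent: Tulahuen C4 trypomastigotes, 5000/well / Schedule: co-culture of at least 90 h after 3 h attachment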
# SKKanGAS inh: inhibitors of SKKanGAS S. pyogenes growth in kanamycin (SK-promoter or general growth effect); BacTiter-Glo, 6 h; actives 1.3% (n = 300,000); AID 1662; inhibition, % at 7.5 µM;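 active = mean replicate score, as percent of positive control median, at least 50; inconclusive = mean below 50 but one replicate at or above 50; inactive = mean and every replicate below 50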;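 note: strain carries kanamycin resistance gene driven by streptokinase promoter and grows in 40 µg/ml kanamycin; loss of luminescence reflects streptokinase promoter inhibition or plain growth inhibition; 0% = median of DMSO wells and 100% = positive control at its reference dose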
# Beta cell apopt: beta cell apoptosis inhibition; INS-1E cytokine-induced death, ATP luminescence, 48 h; percent of positive-control rescue, neutral wells zero; protection from apoptosis, % (no concentration beside the values); actives 0.8% (n = 300,000);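 active = Every replicate reaches about 75%, or at least half do and their mean reaches it too, limit read from the data; inconclusive = At least half of replicates reach the limit but their mean does not; inactive = Under half of replicates reach the limit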;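 note: 0% = cytokine-treated negative control wells and 100% = positive control rescue; higher means more ATP so stronger rescue from cytokine killing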
# CSC inhib: cancer stem cell inhibition; cancer stem cell-like cells viability, luminescence; inhibition, % at 7.5 µM; actives 1.1% (n = 300,000); AID 2717; in the data active = inhibition above about 75%; inconclusive = no clear call, values can overlap the other calls; tested in HMLE shEcad cells
# PfHsp90 set2: inhibits growth of yeast expressing Plasmodium falciparum Hsp90. S. cerevisiae expressing PfHsp90, BacTiter-Glo ATP, 48 h; yeast lacking PDR1 and PDR3 efflux regulators. inhibition, % at 9.4 µM. actives 0.32% (n = 310,000). AID 504621;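 active = every replicate shows inhibition above about 80%, whatever the replicate mean, limit read from the data; inconclusive = mean inhibition reaches the set limit but some replicate falls short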;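 note: 0% = DMSO neutral controls and 100% = 20 µM radicicol positive controls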
# HIF act: HIF pathway transcriptional activation. U2OS HRE-luciferase reporter, luminescence; normalized: DMSO 0%, desferrioxamine 100%. activation, % at 7.5 µM (by protocol). actives 0.32% (n = 300,000). AID 1910;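 active = mean activation of at least 10% of the iron chelator positive control signal, with at least half of replicates also reaching 10%; inconclusive = mean and replicate majority disagree about reaching 10%; inactive = mean and most replicates under 10%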
# An asterisk follows results filed as active; ? = inconclusive; . = not tested or not shown.
SMILES,T cruzi inh,SKKanGAS inh,Beta cell apopt,CSC inhib,PfHsp90 set2,HIF act
Cc1cc(C)c(-c2noc(C(=O)OC(C)(C)C)c2C(=O)OC(C)(C)C)c(C)c1,26.4,71.5*,4.2,-1.8,9.0,0.0
Cc1nn(CC(=O)Nc2ccc3nc4n(c(=O)c3c2)CCCC4)c(C)c1[N+](=O)[O-],-11.9,-5.1,2.5,8.1,-4.7,-0.2
O=C(Nc1nc(-c2ccccn2)cs1)c1ccc([N+](=O)[O-])o1,46.9,2.3,90.2*,47.3,3.1,1.5
Oc1ccc(Br)cc1-c1cc(-c2ccc(Cl)cc2)n[nH]1,-24.4,26.8,91.9*,53.2,10.9,1.0
Cc1ccc(CN(C(=O)Cc2cccs2)C(C(=O)NC2CCCC2)c2ccncc2)cc1 (stereo not drawn),58.6*,-5.6,-3.5,9.2,-2.0,-0.1
O=C1NC(=S)S/C1=C\c1cc2ccccc2nc1N1CCCCC1,-25.5,40.6,19.5,113.8*,108.1*,-0.5
CCOC(=O)c1c(NC(=O)Cc2ccccc2)sc2c1CCN(CC)C2,28.8,0.4,-14.8,.,-32.4,0.2
O=c1cc(CN2CCN(C/C=C/c3ccccc3)CC2)c2cc(O)c(-c3ccccc3)cc2o1,39.1,-2.7,19.7,13.4,-20.4,-0.2
COc1ccccc1NC(=O)/C=C1\NC(=O)CS1,1.3,-6.8,-3.3,-3.6,-25.6,-27.3
Cc1ccc(CN2CC(C(=O)N3CC=C(c4ccccc4)CC3)CC2=O)cc1 (stereo not drawn),6.8,-4.2,-0.4,-11.1,2.1,0.2
CC(=O)Cn1ncc(Br)c(Br)c1=O,55.6*,-19.9,.,.,-9.0,-7.7
O=C(Nc1ccc2c(c1)OCO2)c1cc(C2CC2)on1,-8.2,-4.5,7.3,98.1*,-14.9,2.8
Cc1ccc(C(=O)OCC(=O)N(CC(C)C)c2c(N)n(Cc3ccccc3)c(=O)[nH]c2=O)o1,-0.8,-9.0,.,8.2,.,-0.5
OC(CN1CCN(c2ccccn2)CC1)Cn1c2ccc(Cl)cc2c2cc(Cl)ccc21 (stereo not drawn),43.0,43.5,2.5,105.3*,-0.6,-27.2
COc1cc(/C=C2/SC(=S)N(Cc3ccccc3)C2=O)cc(Cl)c1O,1.0,73.2*,38.0,116.8*,20.5,-9.1
COc1cc(/C=N/NC(=O)CSc2cc(C)c(Br)cc2C)ccc1O,-7.0,24.2,0.5,2.8,-21.2,0.4
CCOc1ccc(NC(=O)Nc2ccc(Cc3ccncc3)cc2)cc1,49.1,-1.8,39.0,80.4*,-16.5,-1.7
Cc1nc2c3cnn(-c4ccccc4)c3ncn2n1,-4.3,19.5,-6.2,-0.5,32.9,0.6
O=C(NCC(c1cccs1)N1CCOCC1)c1ccc(Cl)cc1 (stereo not drawn),-15.2,16.9,2.6,-7.0,.,-0.2
COc1ccc(S(=O)(=O)N(C)C[C@H]2Oc3c(NC(=O)C4CCCCC4)cccc3C(=O)N([C@H](C)CO)C[C@@H]2C)cc1,.,.,-4.3,-40.0,.,.
O=C(NC(=S)Nc1ccccc1N1CCOCC1)c1cccs1,-12.2,5.6,.,-1.9,-73.7,0.2
S=c1[nH]nc(-c2cccs2)n1/N=C/c1cn(-c2ccccc2)nc1-c1cccs1,2.1,28.8,-4.1,22.0,.,2.4
CC1CCCCC1NC(=O)CCn1ccc2cc(S(=O)(=O)N3CCCC3)ccc21 (stereo not drawn),8.6,50.2*,.,-0.6,-24.0,-0.1
CCOC(=O)C1=CN(CC)CCC1=O,.,.,.,.,18.0,.
O=c1c2ccccc2cnn1-c1nc2ccccc2[nH]1,-12.5,58.1*,.,.,71.7,-2.5
SMILES,T cruzi inh,SKKanGAS inh,Beta cell apopt,CSC inhib,PfHsp90 set2,HIF act
CCOC(=O)C1=C(C)N(C[C@@H]2CC[C@@H](Cc3ccc(-c4ccccc4)cc3)O2)C(=O)NC1c1cccc([N+](=O)[O-])c1 (stereo partly drawn),.,.,.,.,0.9,.
O=C(NC(=S)Nc1cc([N+](=O)[O-])ccc1O)c1ccc2c(c1)OCO2,20.3,79.3*,22.7,6.8,-6.0,2.9
Cc1cc(C)c2c(C)nn(-c3ccccc3)c2n1,4.4,-6.3,-4.3,-3.0,-3.8,1.1
O=C(Nc1ccc(N2CCN(C(=O)c3ccc(Cl)cc3)CC2)cc1)c1ccc(Br)o1,69.9*,-1.3,3.7,.,17.2,-2.9
CC1(OC(=O)c2cccs2)C(=O)C=C2C=C(C3CC3)OC=C2C1=O (stereo not drawn),-17.7,8.4,-5.3,-10.7,.,111.9*
CCCCOc1ccc(N(CC(=O)NCCOC)C(=O)CCC(=O)Nc2ccccn2)cc1,-8.2,-5.5,-0.6,-7.0,-6.6,-0.6
NNC(=O)c1ccc(CN2CCCCC2)o1,-25.7,4.9,-0.3,-9.9,11.1,-0.2
COC(=O)c1cc(-c2cccc([N+](=O)[O-])c2)c2c(=O)n(C)c(=O)n(C)c2n1,0.2,7.7,0.5,-17.4,6.2,-0.8
Cc1ccc(S(=O)(=O)N2C[C@@H]3[C@H]4CC[C@H](C4)[C@@H]3[C@@H](C)[C@H]2c2ccco2)cc1,.,.,.,.,9.6,.
COc1ccccc1NC(=O)CN(c1ccc(C23CC4CC(CC(C4)C2)C3)cc1)S(C)(=O)=O,53.8,8.1,100.5*,25.7,-16.6,-0.7
Cc1ccc(S(=O)(=O)Cc2nnnn2-c2ccccc2)cc1,-15.4,-1.3,0.6,-11.5,3.8,1.3
Cc1ccc2nc(N3C(=O)C(O)=C(C(=O)c4cc5ccccc5o4)C3c3cccs3)sc2c1 (stereo not drawn),-12.1,104.1*,3.8,0.6,-21.4,5.0
Cc1cccc(CCN(C(=O)Cc2cccs2)C(C(=O)NC2CCCCC2)c2cccnc2)c1 (stereo not drawn),50.0,4.8,7.4,-10.1,-11.7,0.0
O=C(NCc1cccnc1)/C(=C\c1ccc(-c2cccc(Cl)c2)o1)S(=O)(=O)c1ccccc1,36.2,-6.3,103.8*,101.5*,6.7,-6.5
CCN(CC)S(=O)(=O)c1ccc(Oc2ccccc2OC)cc1,-0.9,3.1,-1.4,-7.6,-2.2,-0.2
Cc1ccc2c(c1)sc[n+]2Cc1ccccc1,54.6*,-21.4,-6.4,-3.4,.,3.8
O=c1c(Br)ccc(Br)cc1Br,.,.,.,.,119.9*,.
CN1CCN(NC(=O)c2cn(-c3ccccc3)nc2-c2cccs2)CC1,16.6,1.3,-3.6,.,9.0,-0.8
COc1cc2c(cc1OC)C(=O)CCC2,.,.,.,.,4.1,.
O=C(NC(NCc1cccnc1)C(Cl)(Cl)Cl)c1cccc2ccccc12 (stereo not drawn),48.3,4.4,4.8,-8.9,1.9,-0.2
